Source: ChEMBL document CHEMBL2375314, “Mitochondrial-targeted protective properties of isolated diterpenoids from sideritis spp. in response to the deleterious changes induced by H2O2” (J Nat Prod, 2013)
Active and inactive are the calls of the source. The calls are words filed in the database; no cut-off is given here.

Assays:
[1] = Neurotoxicity in human U373MG cells assessed as change in cytosolic calcium level at 10 uM after 24 hrs by indo-1/AM staining-based fluorocytometric analysis (reference value: 91.1 +/- 12.5 nM); format: toxicity, cell-based; details: u-373mg atcc
PC-12 [2] = assay: Neurotoxicity in rat PC12 cells assessed as change in mitochondrial calcium level at 5 uM after 24 hrs by Rhod-2 staining-based fluorocytometric analysis (reference value: 1 +/- 0.02 nM); format: toxicity, cell-based; details: pc-12, 24 h
Method in brief: (§1)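 24 h exposure at 5 or 10 μM, optionally followed by 30 min H2O2 (0.1 mM PC12, 1 mM U373-MG). Cells loaded with Rhod-2/AM in Krebs normal-calcium medium for 40 min at 37 °C in the dark, then 30 min for ester hydrolysis. Fluorescence at ex 552/em 581 nm for 4 min, then 15 min after A23187 (5 μM). Ratio of post-ionophore maximum to basal, relative to control; mean ± SD, n = 9.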

[3] = Neurotoxicity in human U373MG cells assessed as change in mitochondrial calcium level at 5 uM after 24 hrs by Rhod-2 staining-based fluorocytometric analysis (reference value: 1 +/- 0.03 nM); format: toxicity, cell-based; details: u-373mg atcc; method in brief: as §1
U373 MG [4] = assay: Neuroprotective activity in human U373MG cells assessed as decrease in H2O2-induced cytosolic calcium level at 10 uM incubated for 24 hrs prior to H2O2 challenge measured after 30 mins by indo-1/AM staining-based fluorocytometric analysis (reference value: 482.7 +/- 14.5 nM); format: functional, U-373MG ATCC
PC-12 [5] = assay: Neuroprotective activity in rat PC12 cells assessed as reduction of H2O2-induced mitochondrial calcium level at 5 uM incubated for 24 hrs prior to H2O2 challenge measured after 30 mins by Rhod-2 staining-based fluorocytometric analysis (reference value: 1.7 +/- 0.01 nM); format: functional; method in brief: as §1
[6] = Neurotoxicity in human U373MG cells assessed as change in mitochondrial calcium level at 10 uM after 24 hrs by Rhod-2 staining-based fluorocytometric analysis (reference value: 1 +/- 0.03 nM); format: toxicity, cell-based; details: u-373mg atcc; method in brief: as §1
PC-12 [7] = assay: Neurotoxicity in rat PC12 cells assessed as change in mitochondrial membrane potential at 5 to 10 uM after 24 hrs by TMRM staining-based fluorocytometric analysis relative to control; format: toxicity, cell-based; details: pc-12, 24 h
Method in brief: (§2)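 Cells given 5 or 10 μM for 24 h, then H2O2 for 30 min (0.1 mM PC12, 1 mM U373-MG) where challenged. Loaded in Krebs medium with 150 nM TMRM; fluorescence at ex 549/em 573 nm read for 45 min at 37 °C. FCCP (6 μM) plus oligomycin (0.25 μg/mL) then added for maximal depolarization and read 15 min. Value from maximal minus basal fluorescence, as % of control; mean ± SD, n = 9.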

PC-12 [8] = assay: Neuroprotective activity in rat PC12 cells assessed as decrease in H2O2-induced cytosolic calcium level at 5 uM incubated for 24 hrs prior to H2O2 challenge measured after 30 mins by indo-1/AM staining-based fluorocytometric analysis (reference value: 395.9 +/- 15.9 nM); format: functional
PC-12 [9] = assay: Neuroprotective activity in rat PC12 cells assessed as protection against H2O2-induced reduction in cellular ATP level at 5 to 10 uM incubated for 24 hrs prior to H2O2 challenge measured after 30 mins by HPLC analysis; format: functional, cell-based
Method in brief: (§3)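 After 24 h at 5 or 10 μM, with or without H2O2 for 30 min (0.1 mM PC12; 1 mM U373-MG), cells extracted in 0.6 M HClO4/25 mM EDTA and neutralized with KOH/Tris. Reversed-phase C18 HPLC, isocratic 100 mM KH2PO4 (pH 6.5)/1% methanol at 1 mL/min, UV at 254 nm. Quantified against an ATP standard curve (0.25–5 μM), normalized to protein, as % of control; mean ± SD, n = 9.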

PC-12 [10] = assay: Neurotoxicity in rat PC12 cells assessed as caspase-3 activation at 5 to 10 uM after 24 hrs by fluorometric analysis in presence of Ac-DEVD-AMC; format: toxicity, cell-based; details: pc-12, 24 h
Method in brief: (§4)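 Cells held 24 h with 5 or 10 μM, H2O2 then applied for 30 min in challenge arms (0.1 mM PC12, 1 mM U373-MG). Total cell extract (20 μg) incubated with Ac-DEVD-AMC (20 μM) for 1 h at 37 °C. Released AMC read at ex 360/em 460 nm. Expressed as % of control; mean ± SD, n = 9.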

PC-12 [11] = assay: Neuroprotective activity in rat PC12 cells assessed as inhibition of H2O2-induced caspase-3 activity at 5 to 10 uM incubated for 24 hrs prior to H2O2 challenge measured after 30 mins by fluorometric analysis in presence of Ac-DEVD-AMC; format: functional, cell-based; method in brief: as §4
PC-12 [12] = assay: Neurotoxicity in rat PC12 cells assessed as effect on cellular ATP level at 5 to 10 uM after 24 hrs by HPLC analysis; format: toxicity, cell-based; details: pc-12, 24 h; method in brief: as §3
U373 MG [13] = assay: Neuroprotective activity in human U373MG cells assessed as reduction of H2O2-induced mitochondrial calcium level at 10 uM incubated for 24 hrs prior to H2O2 challenge measured after 30 mins by Rhod-2 staining-based fluorocytometric analysis (reference value: 1.5 +/- 0.02 nM); format: functional, U-373MG ATCC; method in brief: as §1
U373 MG [14] = assay: Neuroprotective activity in human U373MG cells assessed as decrease in H2O2-induced cytosolic calcium level at 5 uM incubated for 24 hrs prior to H2O2 challenge measured after 30 mins by indo-1/AM staining-based fluorocytometric analysis (reference value: 482.7 +/- 14.5 nM); format: functional, U-373MG ATCC
PC-12 [15] = assay: Neurotoxicity in rat PC12 cells assessed as change in cytosolic calcium level at 5 uM after 24 hrs by indo-1/AM staining-based fluorocytometric analysis (reference value: 51.3 +/- 11.3 nM); format: toxicity, cell-based; details: pc-12, 24 h
U373 MG [16] = assay: Neuroprotective activity in human U373MG cells assessed as protection against H2O2-induced reduction in mitochondrial membrane potential at 5 to 10 uM incubated for 24 hrs prior to H2O2 challenge measured after 30 mins by TMRM staining-based fluorocytometric analysis relative to control; format: functional, cell-based; details: U-373MG ATCC; method in brief: as §2
[17] = Neurotoxicity in human U373MG cells assessed as effect on cellular ATP level at 5 to 10 uM after 24 hrs by HPLC analysis; format: toxicity, cell-based; details: u-373mg atcc; method in brief: as §3
[18] = Neurotoxicity in human U373MG cells assessed as caspase-3 activation at 5 to 10 uM after 24 hrs by fluorometric analysis in presence of Ac-DEVD-AMC; format: toxicity, cell-based; details: u-373mg atcc; method in brief: as §4
PC-12 [19] = assay: Neuroprotective activity in rat PC12 cells assessed as reduction of H2O2-induced mitochondrial calcium level at 10 uM incubated for 24 hrs prior to H2O2 challenge measured after 30 mins by Rhod-2 staining-based fluorocytometric analysis (reference value: 1.7 +/- 0.01 nM); format: functional; method in brief: as §1
PC-12 [20] = assay: Neuroprotective activity in rat PC12 cells assessed as decrease in H2O2-induced cytosolic calcium level at 10 uM incubated for 24 hrs prior to H2O2 challenge measured after 30 mins by indo-1/AM staining-based fluorocytometric analysis (reference value: 395.9 +/- 15.9 nM); format: functional
PC-12 [21] = assay: Neurotoxicity in rat PC12 cells assessed as change in cytosolic calcium level at 10 uM after 24 hrs by indo-1/AM staining-based fluorocytometric analysis (reference value: 51.3 +/- 11.3 nM); format: toxicity, cell-based; details: pc-12, 24 h
PC-12 [22] = assay: Neurotoxicity in rat PC12 cells assessed as change in mitochondrial calcium level at 10 uM after 24 hrs by Rhod-2 staining-based fluorocytometric analysis (reference value: 1 +/- 0.02 nM); format: toxicity, cell-based; details: pc-12, 24 h; method in brief: as §1
PC-12 [23] = assay: Neuroprotective activity in rat PC12 cells assessed as protection against H2O2-induced reduction in mitochondrial membrane potential at 5 to 10 uM incubated for 24 hrs prior to H2O2 challenge measured after 30 mins by TMRM staining-based fluorocytometric analysis relative to control; format: functional, cell-based; method in brief: as §2
U373 MG [24] = assay: Neuroprotective activity in human U373MG cells assessed as protection against H2O2-induced reduction in cellular ATP level at 5 to 10 uM incubated for 24 hrs prior to H2O2 challenge measured after 30 mins by HPLC analysis; format: functional, cell-based; details: U-373MG ATCC; method in brief: as §3
[25] = Neurotoxicity in human U373MG cells assessed as change in cytosolic calcium level at 5 uM after 24 hrs by indo-1/AM staining-based fluorocytometric analysis (reference value: 91.1 +/- 12.5 nM); format: toxicity, cell-based; details: u-373mg atcc
U373 MG [26] = assay: Neuroprotective activity in human U373MG cells assessed as inhibition of H2O2-induced caspase-3 activity at 5 to 10 uM incubated for 24 hrs prior to H2O2 challenge measured after 30 mins by fluorometric analysis in presence of Ac-DEVD-AMC; format: functional, cell-based; details: U-373MG ATCC; method in brief: as §4
U373 MG [27] = assay: Neuroprotective activity in human U373MG cells assessed as reduction of H2O2-induced mitochondrial calcium level at 5 uM incubated for 24 hrs prior to H2O2 challenge measured after 30 mins by Rhod-2 staining-based fluorocytometric analysis (reference value: 1.5 +/- 0.02 nM); format: functional, U-373MG ATCC; method in brief: as §1
[28] = Neurotoxicity in human U373MG cells assessed as change in mitochondrial membrane potential at 5 to 10 uM after 24 hrs by TMRM staining-based fluorocytometric analysis relative to control; format: toxicity, cell-based; details: u-373mg atcc; method in brief: as §2

| SMILES | Activity [1] [nM] | Activity (PC-12 [2]) [nM] | Activity [3] [nM] | Activity (U373 MG [4]) [nM] | Activity (PC-12 [5]) [nM] | Activity [6] [nM] | Activity (PC-12 [7]) | Activity (PC-12 [8]) [nM] | Activity (PC-12 [9]) | Activity (PC-12 [10]) | Activity (PC-12 [11]) | Activity (PC-12 [12]) | Activity (U373 MG [13]) [nM] | Activity (U373 MG [14]) [nM] | Activity (PC-12 [15]) [nM] | Activity [17] | Activity [18] | Activity (PC-12 [19]) [nM] | Activity (PC-12 [20]) [nM] | Activity (PC-12 [21]) [nM] | further results |
| --- | --- | --- | --- | --- | --- | --- | --- | --- | --- | --- | --- | --- | --- | --- | --- | --- | --- | --- | --- | --- | --- |
| CC1(C)CCC[C@H]2C1=CC[C@H]1C[C@@](C)([C@@H](O)CO)C[C@@H](O)[C@@]12C [LAGASCATRIOL] | 98.1 | 0.9 | 1.02 | 208.5 | 1.4 | 1.05 | Non-toxic | 202.5 | Active | Non-toxic | Active | Non-toxic | 1.17 | 222.5 | 63.5 | Non-toxic | Non-toxic | 1.5 | 187.7 | 51.4 | Activity (U373 MG [16]): Active; Activity (PC-12 [22]): 0.98 nM; Activity (PC-12 [23]): Active; Activity (U373 MG [24]): Active; Activity [25]: 102.1 nM; Activity (U373 MG [26]): Active; Activity (U373 MG [27]): 1.22 nM; Activity [28]: Non-toxic |
| CC1(C)CCC[C@]2(C)[C@@H]1C[C@H](O)[C@@]13C=C[C@@](CO)(C1)[C@H](O)C[C@@H]23 [CONCHITRIOL] | 98 | 1.08 | 0.99 | 430.9 | 1.4 | 0.97 | Non-toxic | 188.8 | Active | Non-toxic | Active | Non-toxic | 1.45 | 479.6 | 53.5 | Non-toxic | Non-toxic | 1.3 | 192.6 | 60.6 | Activity (PC-12 [22]): 1.05 nM; Activity (PC-12 [23]): Active; Activity [25]: 93.2 nM; Activity (U373 MG [27]): 1.48 nM; Activity [28]: Non-toxic |
| C=CC(=C)CC[C@H]1[C@]2(C)CCC[C@](C)(CO)[C@H]2[C@H](O)C[C@]1(C)O [ANDALUSOL] | 98 | 1.05 | 0.97 | 166.2 | 1.3 | 0.99 | Non-toxic | 185.8 | Active | Non-toxic | Active | Non-toxic | 1.09 | 189.6 | 56.5 | Non-toxic | Non-toxic | 1.2 | 174.8 | 56.8 | Activity (U373 MG [16]): Active; Activity (PC-12 [22]): 1.09 nM; Activity (PC-12 [23]): Active; Activity (U373 MG [24]): Active; Activity [25]: 92.2 nM; Activity (U373 MG [26]): Active; Activity (U373 MG [27]): 1.15 nM; Activity [28]: Non-toxic |
